Source: ChEMBL document CHEMBL1137295, “Discovery of HIV-1 protease inhibitors with picomolar affinities incorporating N-aryl-oxazolidinone-5-carboxamides as novel P2 ligands” (J Med Chem, 2006)

Experiments:
[1] = molecular target: Human immunodeficiency virus type 1 protease (Human immunodeficiency virus 1, UniProt Q72874, Q7K); experiment: Inhibition of wild type HIV1 protease Q7K mutant
Procedure, shortened: (§1)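 Protease desalted into 20 mM sodium acetate pH 5, about 50 nM apparent by A280. Preincubated with inhibitor in DMSO 20-30 min at room temperature. Buffer 0.1 M NaOAc, 1 M NaCl, 1 mM EDTA, 1 mM DTT, 2% DMSO, 1 mg/mL BSA, pH 4.7. Read 340/490 nm, 30 °C, ~10 min. Ki by nonlinear fit of initial velocity versus inhibitor concentration.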

[2] = molecular target: Human immunodeficiency virus type 1 protease (Human immunodeficiency virus 1, UniProt Q72874, A71V/G73S/I84V/L10I/L63P/L90M); experiment: Inhibition of HIV1 protease L10I/L63P/A71V/G73S/I84V/L90M mutant; procedure, shortened: as §1
[3] = molecular target: Human immunodeficiency virus type 1 protease (Human immunodeficiency virus 1, UniProt Q72874, D30N/L63P/N88D); experiment: Inhibition of HIV1 protease D30N/L63P/N88D mutant; procedure, shortened: as §1
[4] = molecular target: Human immunodeficiency virus type 1 protease (Human immunodeficiency virus 1, UniProt Q72874, G48V/I54V/L10I/L63P/V82A); experiment: Inhibition of HIV1 protease L10I/G48V/I54V/L63P/V82A mutant; procedure, shortened: as §1

SMILES | Ki [1] [nM] | Ki [2] [nM] | Ki [3] [nM] | Ki [4] [nM]
COc1cccc(S(=O)(=O)N(CC(C)C)C[C@@H](O)[C@H](Cc2ccccc2)NC(=O)[C@@H]2CN(c3ccccc3)C(=O)O2)c1 | 3.8 | – | – | –
COc1cccc(S(=O)(=O)N(Cc2cccs2)C[C@@H](O)[C@H](Cc2ccccc2)NC(=O)[C@@H]2CN(c3ccccc3)C(=O)O2)c1 | 239 | – | – | –
COc1cccc(S(=O)(=O)N(CC(C)C)C[C@@H](O)[C@H](Cc2ccccc2)NC(=O)[C@@H]2CN(c3ccc(C(C)=O)cc3)C(=O)O2)c1 | 0.84 | – | – | –
CC(C)CN(C[C@@H](O)[C@H](Cc1ccccc1)NC(=O)[C@@H]1CN(c2ccc(F)c(F)c2)C(=O)O1)S(=O)(=O)c1ccc(N)cc1 | 0.23 | – | – | –
COc1ccc(S(=O)(=O)N(CC(C)C)C[C@@H](O)[C@H](Cc2ccccc2)NC(=O)[C@@H]2CN(c3cccc(OC)c3)C(=O)O2)cc1 | 0.045 | – | – | –
COc1ccc(S(=O)(=O)N(CC(C)C)C[C@@H](O)[C@H](Cc2ccccc2)NC(=O)[C@@H]2CN(c3ccc(C(C)=O)cc3)C(=O)O2)cc1F | 0.08 | – | – | –
COc1cccc(S(=O)(=O)N(CC2CCCO2)C[C@@H](O)[C@H](Cc2ccccc2)NC(=O)[C@@H]2CN(c3ccccc3)C(=O)O2)c1 (single isomer, unassigned) | 42 | – | – | –
COc1ccc(S(=O)(=O)N(CC(C)C)C[C@@H](O)[C@H](Cc2ccccc2)NC(=O)[C@@H]2CN(c3cccc(C(F)(F)F)c3)C(=O)O2)cc1 | 0.006 | – | – | –
CC(C)CN(C[C@@H](O)[C@H](Cc1ccccc1)NC(=O)[C@@H]1CN(c2cccc(C(F)(F)F)c2)C(=O)O1)S(=O)(=O)c1ccc2c(c1)OCO2 | 0.016 | – | – | –
COc1ccc(S(=O)(=O)N(CC(C)C)C[C@@H](O)[C@H](Cc2ccccc2)NC(=O)[C@@H]2CN(c3ccc(F)c(F)c3)C(=O)O2)cc1F | 0.343 | – | – | –
COc1cccc(S(=O)(=O)N(Cc2cccs2)C[C@@H](O)[C@H](Cc2ccccc2)NC(=O)[C@@H]2CN(c3ccc(C(C)=O)cc3)C(=O)O2)c1 | 29.5 | – | – | –
CC(C)CN(C[C@@H](O)[C@H](Cc1ccccc1)NC(=O)[C@@H]1CN(c2ccc(F)c(F)c2)C(=O)O1)S(=O)(=O)c1ccc2c(c1)OCO2 | 0.085 | – | – | –
O=C(N[C@@H](Cc1ccccc1)[C@H](O)CN(Cc1cccs1)S(=O)(=O)c1cc(F)c(F)cc1F)[C@@H]1CN(c2cccc(F)c2)C(=O)O1 | 160 | – | – | –
COc1ccc(S(=O)(=O)N(CC(C)C)C[C@@H](O)[C@H](Cc2ccccc2)NC(=O)[C@@H]2CN(c3ccc(C(C)=O)cc3)C(=O)O2)cc1 | – | 1.94 | 0.179 | 0.78
CC(=O)c1ccc(N2C[C@@H](C(=O)N[C@@H](Cc3ccccc3)[C@H](O)CN(CC(C)C)S(=O)(=O)c3ccc(N)cc3)OC2=O)cc1 | 0.184 | – | – | –
COc1ccc(S(=O)(=O)N(CC(C)C)C[C@@H](O)[C@H](Cc2ccccc2)NC(=O)[C@@H]2CN(c3cccc(C(F)(F)F)c3)C(=O)O2)cc1F | 0.072 | – | – | –
COc1ccc(S(=O)(=O)N(CC(C)C)C[C@@H](O)[C@H](Cc2ccccc2)NC(=O)[C@@H]2CN(c3cccc(C(C)=O)c3)C(=O)O2)cc1 | – | 3.36 | 0.039 | 0.16
COc1cccc(S(=O)(=O)N(Cc2cccs2)C[C@@H](O)[C@H](Cc2ccccc2)NC(=O)[C@@H]2CN(c3cccc(F)c3)C(=O)O2)c1 | 189 | – | – | –
CC(=O)c1cccc(N2C[C@@H](C(=O)N[C@@H](Cc3ccccc3)[C@H](O)CN(CC(C)C)S(=O)(=O)c3ccc(OC(F)(F)F)cc3)OC2=O)c1 | 2 | – | – | –
CC(=O)c1cccc(N2C[C@@H](C(=O)N[C@@H](Cc3ccccc3)[C@H](O)CN(CC(C)C)S(=O)(=O)c3ccc4c(c3)OCO4)OC2=O)c1 | 0.006 | 3.51 | 0.235 | 0.72

SMILES | Ki [1] [nM] | Ki [2] [nM] | Ki [3] [nM] | Ki [4] [nM]
O=C(N[C@@H](Cc1ccccc1)[C@H](O)CN(Cc1cccs1)S(=O)(=O)c1cc(F)c(F)cc1F)[C@@H]1CN(c2ccccc2)C(=O)O1 | 170 | – | – | –
CC(C)CN(C[C@@H](O)[C@H](Cc1ccccc1)NC(=O)[C@@H]1CN(c2ccccc2)C(=O)O1)S(=O)(=O)c1ccc(N)cc1 | 0.53 | 10.3 | 0.92 | 2.08
COc1ccc(S(=O)(=O)N(CC(C)C)C[C@@H](O)[C@H](Cc2ccccc2)NC(=O)[C@H]2CN(c3ccccc3)C(=O)O2)cc1 | 10.7 | – | – | –
COc1cccc(S(=O)(=O)N(CC2CCCO2)C[C@@H](O)[C@H](Cc2ccccc2)NC(=O)[C@@H]2CN(c3cccc(F)c3)C(=O)O2)c1 (single isomer, unassigned) | 150 | – | – | –
CC(C)CN(C[C@@H](O)[C@H](Cc1ccccc1)NC(=O)[C@@H]1CN(c2cccc(C(F)(F)F)c2)C(=O)O1)S(=O)(=O)c1ccc(OC(F)(F)F)cc1 | 10 | – | – | –
COc1ccc(S(=O)(=O)N(CC(C)C)C[C@@H](O)[C@H](Cc2ccccc2)NC(=O)[C@@H]2CN(c3cccc(F)c3)C(=O)O2)cc1 | 0.083 | 4.94 | 0.08 | 3.56
COc1ccc(S(=O)(=O)N(CC(C)C)C[C@@H](O)[C@H](Cc2ccccc2)NC(=O)[C@@H]2CN(c3ccccc3)C(=O)O2)cc1 | 0.1 | – | – | –
COc1ccc(S(=O)(=O)N(CC2CC2)C[C@@H](O)[C@H](Cc2ccccc2)NC(=O)[C@@H]2CN(c3ccc(C(C)=O)cc3)C(=O)O2)cc1 | 0.8 | – | – | –
CC(=O)c1cccc(N2C[C@@H](C(=O)N[C@@H](Cc3ccccc3)[C@H](O)CN(CC(C)C)S(=O)(=O)c3ccc(N)cc3)OC2=O)c1 | 0.032 | – | – | –
CC(C)CN(C[C@@H](O)[C@H](Cc1ccccc1)NC(=O)[C@H]1CN(c2ccccc2)C(=O)O1)S(=O)(=O)c1ccc(N)cc1 | 37.4 | – | – | –
COc1ccc(S(=O)(=O)N(CC(C)C)C[C@@H](O)[C@H](Cc2ccccc2)NC(=O)[C@@H]2CN(c3cccc(F)c3)C(=O)O2)cc1F | 0.07 | – | – | –
CC(C)CN(C[C@@H](O)[C@H](Cc1ccccc1)NC(=O)[C@@H]1CN(c2cccc(C(F)(F)F)c2)C(=O)O1)S(=O)(=O)c1ccc(N)cc1 | 0.042 | 12.3 | 0.36 | 4.42
CC(=O)c1ccc(N2C[C@@H](C(=O)N[C@@H](Cc3ccccc3)[C@H](O)CN(CC(C)C)S(=O)(=O)c3ccc4c(c3)OCO4)OC2=O)cc1 | 0.016 | – | – | –
CC(C)CN(C[C@@H](O)[C@H](Cc1ccccc1)NC(=O)[C@@H]1CN(c2cccc(F)c2)C(=O)O1)S(=O)(=O)c1ccc2c(c1)OCO2 | 0.107 | – | – | –
COc1ccc(S(=O)(=O)N(CC2CC2)C[C@@H](O)[C@H](Cc2ccccc2)NC(=O)[C@@H]2CN(c3cccc(F)c3)C(=O)O2)cc1 | 0.257 | – | – | –
CC(=O)c1ccc(N2C[C@@H](C(=O)N[C@@H](Cc3ccccc3)[C@H](O)CN(Cc3cccs3)S(=O)(=O)c3cc(F)c(F)cc3F)OC2=O)cc1 | 168 | – | – | –
CC(C)CN(C[C@@H](O)[C@H](Cc1ccccc1)NC(=O)[C@@H]1CN(c2cccc(F)c2)C(=O)O1)S(=O)(=O)c1ccc(N)cc1 | 0.17 | – | – | –
COc1ccc(S(=O)(=O)N(CC(C)C)C[C@@H](O)[C@H](Cc2ccccc2)NC(=O)[C@@H]2CN(c3ccc(F)c(F)c3)C(=O)O2)cc1 | 0.066 | 8.69 | 0.152 | 1.18
COc1ccc(S(=O)(=O)N(CC2CC2)C[C@@H](O)[C@H](Cc2ccccc2)NC(=O)[C@@H]2CN(c3ccc(F)c(F)c3)C(=O)O2)cc1 | 0.58 | – | – | –
